Assays:
[1] = tested on: antigen-specific CD8+ T cells; test: In vivo cellular immune response assay; set-up: species or system C57BL/6 (B6) mice; conditions: for response rate of tetramer positive CD8+ T cells (day 7 = 100%): average, n = 3
Method in brief: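 Mice aged 6-8 weeks immunized i.v. with 200 μL of 100 μg Trp1455/9M peptide, 50 μg anti-CD40 mAb (FGK-45.5) and 50 μg TLR2 agonist (test compound, Pam2CSK4 or Pam3CSK4). Submandibular blood taken on days 7, 21 and 34, red cells lysed with ammonium chloride. Stained 40 min on ice with anti-CD8a, PE Trp1455/9M/H-2Db tetramer and anti-MHC II. Tetramer+ CD8+ cells gated by flow cytometry; n=3.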

[2] = target: TLR2 (Homo sapiens, UniProt O60603); test: In cyto europium TRF competition binding assay; conditions: Ki (summary statement), cell line not specified, summary in discussion
Chain of TLR2 (O60603 21-784): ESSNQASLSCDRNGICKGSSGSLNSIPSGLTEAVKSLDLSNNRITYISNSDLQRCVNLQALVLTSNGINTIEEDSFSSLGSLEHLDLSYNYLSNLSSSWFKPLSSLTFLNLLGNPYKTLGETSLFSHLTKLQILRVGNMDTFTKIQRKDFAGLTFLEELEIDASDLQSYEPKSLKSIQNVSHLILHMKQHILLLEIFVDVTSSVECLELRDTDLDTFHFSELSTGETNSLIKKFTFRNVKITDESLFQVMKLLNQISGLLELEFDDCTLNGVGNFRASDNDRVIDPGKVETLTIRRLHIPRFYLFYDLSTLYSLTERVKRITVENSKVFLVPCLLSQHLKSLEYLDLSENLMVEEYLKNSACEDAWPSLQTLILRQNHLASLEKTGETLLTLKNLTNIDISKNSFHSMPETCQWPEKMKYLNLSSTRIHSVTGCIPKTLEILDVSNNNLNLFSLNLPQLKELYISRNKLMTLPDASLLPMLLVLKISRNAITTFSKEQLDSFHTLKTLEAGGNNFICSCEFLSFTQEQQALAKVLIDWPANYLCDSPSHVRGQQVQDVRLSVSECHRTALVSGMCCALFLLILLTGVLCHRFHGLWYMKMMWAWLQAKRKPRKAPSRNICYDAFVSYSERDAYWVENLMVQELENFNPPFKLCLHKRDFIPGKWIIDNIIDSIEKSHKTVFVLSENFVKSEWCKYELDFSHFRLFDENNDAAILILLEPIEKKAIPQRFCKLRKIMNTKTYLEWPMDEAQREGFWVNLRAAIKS

| Ki [2] [nM] | Compound | response rate of tetramer positive CD8+ T cells (day 7 = 100%) ([1]; day 21 post-immunization) [%] | response rate of tetramer positive CD8+ T cells (day 7 = 100%) ([1]; day 34 post-immunization) [%] | signs or symptoms of stress or toxicity in mice ([1]; over the course of the experiment (34 days), 50 μg i.v.) |
| --- | --- | --- | --- | --- |
|  | CCCCCCCCCCCCCCCC(=O)OC[C@H](CSC[C@H](NC(=O)COCC(=O)NCCCOCCOCCOCCCNC(C)=O)C(=O)NCC(=O)N[C@H](CO)C(=O)NCCCOCCOCCOCCCNC(=O)COCC(N)=O)OC(=O)CCCCCCCCCCCCCCC [Compound 10] | 25.7 | 12.7 | No signs or symptoms of stress or toxicity were observed |
| < 100 | CCCCCCCCCCCCCCCC(=O)OC[C@H](CSC[C@H](NC(=O)COCC(=O)NCCCOCCOCCOCCCNC(=O)CCSC1CC(=O)N(CCNC(=O)CCCCCN2C(=CC=C3CCCC(C=CC4=[N+](CCCCS(=O)(=O)O)c5ccc(S(=O)(=O)[O-])cc5C4(C)C)=C3Oc3ccc(S(=O)(=O)O)cc3)C(C)(C)c3cc(S(=O)(=O)O)ccc32)C1=O)C(=O)NCC(=O)N[C@H](CO)C(=O)NCCCOCCOCCOCCCNC(=O)COCC(N)=O)OC(=O)CCCCCCCCCCCCCCC (stereo partly shown) [Compound 13, IRDye800CW-Mpr-PEGO-Dhc(Pam2)-Gly-DSer-PEGO-NH2] |  |  |  |

From PMC3861893 (Journal of medicinal chemistry, 2012)
